According to the M2OR odorant receptor database:

These compounds were tested against T1, OR2M3 (Homo sapiens) (UniProt Q8NG83). Conditions: stereoisomer not certain.
T1 sequence (whole entry): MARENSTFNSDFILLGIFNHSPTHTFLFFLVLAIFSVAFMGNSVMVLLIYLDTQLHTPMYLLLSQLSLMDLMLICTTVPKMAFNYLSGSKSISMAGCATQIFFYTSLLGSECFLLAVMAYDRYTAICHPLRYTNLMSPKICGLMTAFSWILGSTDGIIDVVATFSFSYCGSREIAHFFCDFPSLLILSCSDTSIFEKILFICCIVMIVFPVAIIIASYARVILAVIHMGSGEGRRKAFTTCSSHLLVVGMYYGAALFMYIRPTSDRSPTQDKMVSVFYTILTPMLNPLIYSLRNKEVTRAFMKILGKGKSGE
Procedure, shortened: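 Assay methods differ from source to source, frequently being transient luciferase assays in mammalian cell lines. For each receptor–molecule pair, the label responsive (active) applies when the original authors judged the measured signal statistically different from baseline, and non-responsive (inactive) applies otherwise.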

Odorant receptor agonist call, inactive:
CCCc1ccc(O)c(OC)c1, CCc1ccc(O)cc1, CCOC(=O)C(C)C, CC1=CCC(C(C)(C)S)CC1 (stereo not drawn), CCCC(S)CCO (stereo not drawn), CC(=O)CC(C)(C)S, CCCCCC=CC=O, CCO, CC(=O)c1ccccc1N, CCCC(=O)OCC, CCOC(=O)CCC(C)C, Cc1cccc(O)c1, CSC, C=CC(=O)CCCCC, CCCC(O)CC(=O)OCC (stereo not drawn), CC(C)(S)CCOC=O, CC(C)CC=O, CCCCC1OC(=O)CC1C (stereo not drawn), CCCCC=CC=CC=O, CCCC1CCCC(=O)O1 (stereo not drawn), CCC(S)C(C)=O (stereo not drawn), CC(=O)C=CC1=C(C)CCCC1(C)C, CCCCCCO, CC=CC(=O)C1=C(C)CCCC1(C)C, CC(=O)c1ccc(C)cc1, CCC(C)C=O (stereo not drawn), C=CC(=O)CC, CCC=CCC=O, CCC=CCCC=O, CC(=O)OCC=Cc1ccccc1, Cc1c[nH]c2ccccc12, SCc1cccs1, CC(C)CO, CCCCCc1ccccn1, CCOC(C)OCC, CC1=CCC(C(C)C)C=C1 (stereo not drawn), CCCCC=CC=O, CCc1cccc(O)c1
